SUMO1-SIM PPI: modulators of human SUMO1-mediated protein-protein interactions; P63165; SUMO1 binding to a labelled peptide, TR-FRET, 1 h; inhibition, % at 20 µM; 0.33% of 360,000 active; AID 602429; in the data active means inhibition above about 37%
SKN-1 block: C. elegans SKN-1 inhibition; C. elegans VP596 Pgst-4::GFP/RFP ratio, acrylamide-induced, 24 h; inhibition, % at 21.8 µM; 0.49% of 360,000 active; AID 624304;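 active means interference check ratio from 0.5 to 1.5 plus GFP to RFP signal ratio inhibition reaching or exceeding a fixed threshold, cut at about 30% in these data, passing the limit was not always enough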
CSN deneddyl inh: CSN deneddylation inhibition | inhibition, % at 12.5 µM | Q92905 | Purified CSN, SCF-Nedd8-OG deneddylation, fluorescence polarization | 0.38% of 360,000 active | AID 651999;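 active means pattern-corrected inhibition above about 35%, with an unprinted fluorescence ratio check between 0.5 and 1.5, limit read from the data, passing the limit was not always enough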;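 further: 0% = enzyme with substrate and 100% = substrate without enzyme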
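Assay system: Purified human Csn5 enzyme expressed in HEK293T cells | Amount: Enzyme 0.24 nM | Measured by: Fluorescence polarization readout | Medium: Tris/NaCl/DTT buffer, pH 7.5 | Compound dosing: One concentration, 12.5 µM, 0.25% DMSO | Times: 90 min incubation of compound, enzyme and substrate at room temperature | Control set: no-enzyme wells high, enzyme-with-substrate wells low | Read-out: % inhibition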
Rpn11 inh: Rpn11 (human) deubiquitinase inhibition; O00487; human 26S proteasome, Ub4-pepOG fluorescence polarization; 20S core pre-blocked with epoxomicin; inhibition, % at 20 µM; 0.59% of 360,000 active; AID 588493;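 active means inhibition at 20 µM, scaled to each plate's controls, above about 33%, limit read from the data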
DNMT1 block: inhibitors of human DNMT1; inhibition (reported as % activation of signal), % at 10 µM; P26358; AID 588458; DNMT1 molecular beacon, Hinp1I cleavage, fluorescence; 0.83% of 360,000 active; in the data active means inhibition above about 50%
Target sequence (P26358 504-1616 limits assumed): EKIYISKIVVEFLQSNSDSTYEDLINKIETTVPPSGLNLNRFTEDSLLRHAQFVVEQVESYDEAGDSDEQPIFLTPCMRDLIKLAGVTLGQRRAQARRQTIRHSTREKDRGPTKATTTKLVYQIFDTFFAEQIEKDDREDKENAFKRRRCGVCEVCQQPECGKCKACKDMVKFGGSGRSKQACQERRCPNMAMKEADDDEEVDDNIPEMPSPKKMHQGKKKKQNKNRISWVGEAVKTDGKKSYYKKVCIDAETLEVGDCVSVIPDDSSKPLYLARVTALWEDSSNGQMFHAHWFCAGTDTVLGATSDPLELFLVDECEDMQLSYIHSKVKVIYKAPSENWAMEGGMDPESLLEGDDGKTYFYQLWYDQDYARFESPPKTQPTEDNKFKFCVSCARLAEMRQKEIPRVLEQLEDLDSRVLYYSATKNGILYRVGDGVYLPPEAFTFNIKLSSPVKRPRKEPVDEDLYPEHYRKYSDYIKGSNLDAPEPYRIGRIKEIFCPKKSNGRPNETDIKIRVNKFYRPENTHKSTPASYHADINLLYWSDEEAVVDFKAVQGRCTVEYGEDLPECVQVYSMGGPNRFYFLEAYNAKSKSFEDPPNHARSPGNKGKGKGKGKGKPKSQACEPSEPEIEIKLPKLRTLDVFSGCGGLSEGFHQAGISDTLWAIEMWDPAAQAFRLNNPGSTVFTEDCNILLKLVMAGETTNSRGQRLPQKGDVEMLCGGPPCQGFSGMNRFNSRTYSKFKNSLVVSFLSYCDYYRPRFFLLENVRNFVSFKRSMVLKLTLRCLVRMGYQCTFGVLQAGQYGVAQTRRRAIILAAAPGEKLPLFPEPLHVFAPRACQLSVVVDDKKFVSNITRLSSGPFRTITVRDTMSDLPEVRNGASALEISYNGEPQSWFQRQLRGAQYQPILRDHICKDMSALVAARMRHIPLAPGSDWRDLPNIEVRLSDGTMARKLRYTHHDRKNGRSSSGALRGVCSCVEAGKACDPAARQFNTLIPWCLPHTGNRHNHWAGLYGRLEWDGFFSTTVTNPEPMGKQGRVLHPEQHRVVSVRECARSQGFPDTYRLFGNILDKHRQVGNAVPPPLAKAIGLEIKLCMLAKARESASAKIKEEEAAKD
MT1-MMP act inh: inhibitors of human MT1-MMP activation; HT1080 RFP-PRO-GFP cells, GFP/RFP ratio fluorescence, overnight; percent of plate control window, DMSO zero; GFP/RFP ratio change, % at 20 µM; 0.061% of 360,000 active;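 active means GFP/RFP ratio change of at least 30% with cell ATP level not reduced by more than half and red fluorescence within 50% of control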
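Material: RFP-PRO-GFP reporter HT1080 cells. Dosing: single-point 20 µM compound, 1% DMSO. Controls: DMSO and RFP-L50D-GFP cell wells. Timing: cells overnight before dosing, compound overnight, 37 °C, 5% CO2. Measure: GFP/RFP fluorescence ratio.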
Rpn11 confirm: Rpn11 inhibition confirmation, single concentration. shares compounds with Rpn11 inh. purified human 26S proteasome, Ub4-pepOG fluorescence polarization; proteasome pretreated with epoxomicin. inhibition, % at 20 µM. 29% of 1,900 active
MMP-2 inh: counter-screen for RPN11 inhibitors: inhibition of human MMP-2 | 4% of 1,900 active | recombinant MMP-2, FRET peptide cleavage fluorescence | inhibition, % at 20 µM | shares compounds with Rpn11 inh;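 further: human MMP-2 activated beforehand with APMA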
Thrombin inh: thrombin (bovine) inhibition counter-screen | shares compounds with Rpn11 inh | bovine thrombin cleavage of Ub4-pepOG, fluorescence polarization | inhibition, % at 20 µM | 13% of 1,900 active | AID 602333;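 active means mean inhibition at least 40% at 20 µM, or signal 3 deviations below plate average, so some actives read negative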;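 further: plate controls were thrombin with DMSO for no effect and buffer wells lacking thrombin for full effect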
Numbers without * were called inactive. The list is not random: actives were taken first. Their share in the collection is about 2.3%. Unless noted, no stated cut-off is given here; in the data, active means inhibition above about 40%; inactive means the rest.

What do the screens show for `OC[C@@H]1CN(Cc2cccs2)C[C@H](n2cnc3c(NCc4ccncc4)ncnc32)O1`?
SUMO1-SIM PPI: -2.6; SKN-1 block: -5.7; CSN deneddyl inh: -0.6; Rpn11 inh: -3.5; DNMT1 block: 10.0; MT1-MMP act inh: -2.9

How did COc1ccc(-c2cn3c(C)c(C(=O)Nc4cccc(C)n4)sc3n2)cc1 do in these assays?
SUMO1-SIM PPI: 4.3; SKN-1 block: 2.3; CSN deneddyl inh: 3.0; Rpn11 inh: 25.6; DNMT1 block: -10.7; MT1-MMP act inh: -6.6

How did CC(=O)N1CCc2cc(N=NC3=C(O)CC(C)(C)CC3=O)ccc21 do in these assays?
SUMO1-SIM PPI: -63.0; SKN-1 block: 18.7; CSN deneddyl inh: 29.2; Rpn11 inh: 108.3*; DNMT1 block: -1.4; MT1-MMP act inh: -0.7; Rpn11 confirm: 66.5*; MMP-2 inh: -29.3; Thrombin inh: 48.0*

Results for O=C(CCCN1C(=O)/C(=C/c2cccs2)SC1=S)NNC(=O)c1ccccc1O ?
SUMO1-SIM PPI: -0.5; SKN-1 block: 8.3; CSN deneddyl inh: -13.2; Rpn11 inh: 10.7; DNMT1 block: -1.9; MT1-MMP act inh: 7.3

Results for O=C(COc1ccc([N+](=O)[O-])cc1)Nc1cccc2nsnc12 ?
SUMO1-SIM PPI: -34.3; SKN-1 block: 5.9; CSN deneddyl inh: 16.3; Rpn11 inh: 75.3*; DNMT1 block: 9.9; MT1-MMP act inh: -4.5; Rpn11 confirm: 4.0; MMP-2 inh: -3.2; Thrombin inh: 5.2

Results for CCOC(=O)/C=C/c1cccc(C)c1O ?
SUMO1-SIM PPI: -10.2; SKN-1 block: 0.2; CSN deneddyl inh: 0.1; MT1-MMP act inh: 3.3

What do the screens show for `Cc1noc(C)c1NC(=O)N1C[C@H](O)COC[C@H]2O[C@@H](CC(=O)NCC3CCCCC3)CC[C@@H]21`?
SUMO1-SIM PPI: 1.5; SKN-1 block: 4.2; CSN deneddyl inh: 1.1; MT1-MMP act inh: 3.5

What do the screens show for `Cn1cncc1C#Cc1ccc2cc(C3(O)CCCCC3)oc(=O)c2c1`?
SUMO1-SIM PPI: -100.3; SKN-1 block: 21.7; CSN deneddyl inh: 36.2*; Rpn11 inh: 46.7*; DNMT1 block: 21.4; MT1-MMP act inh: 8.8; Rpn11 confirm: 90.5*; MMP-2 inh: 6.3; Thrombin inh: 30.9

What do the screens show for `COc1ccc2[nH]c3c(=O)n(/N=C/c4ccc(OC)c(CN5CCCC5)c4)c(C)nc3c2c1`?
SUMO1-SIM PPI: 66.2*; SKN-1 block: -18.1; CSN deneddyl inh: 62.5*; Rpn11 inh: 91.2*; DNMT1 block: 11.9; MT1-MMP act inh: 1.4; Rpn11 confirm: 90.1*; MMP-2 inh: -53.9; Thrombin inh: -4.2

How did Cc1cccc(-n2cnc(C(=O)NNC(=S)Nc3ccc(Cl)cc3)c2)n1 do in these assays?
SUMO1-SIM PPI: 10.8; SKN-1 block: -1.0; CSN deneddyl inh: -7.8; Rpn11 inh: 21.3; DNMT1 block: -4.2; MT1-MMP act inh: -15.3

What do the screens show for `COc1ccc(-n2nc(C(=O)NCC(=O)Nc3ccccn3)c3ccccc3c2=O)cc1Cl`?
SUMO1-SIM PPI: 4.3; SKN-1 block: -12.7; CSN deneddyl inh: 19.1; Rpn11 inh: 102.0*; DNMT1 block: 15.6; MT1-MMP act inh: -3.9; Rpn11 confirm: 2.6; MMP-2 inh: -0.1; Thrombin inh: -1.8

What do the screens show for `COc1cccc(CNC(=O)[C@@H]2CCCN2C(=O)[C@H]2CCCCN2C(=O)c2cccs2)c1`?
SUMO1-SIM PPI: 4.0; SKN-1 block: 5.1; CSN deneddyl inh: -0.8; MT1-MMP act inh: 4.5

What do the screens show for `Cc1nnsc1C(=O)NC1CCCc2c1cnn2-c1ccc(F)cc1F` (stereo not drawn)?
SUMO1-SIM PPI: -1.0; SKN-1 block: 11.6; CSN deneddyl inh: -2.5; Rpn11 inh: 41.8*; DNMT1 block: -3.3; MT1-MMP act inh: -4.1; Rpn11 confirm: 11.7; MMP-2 inh: -47.6; Thrombin inh: -3.1

How did O=c1c2ccccc2nnn1CSc1nnc(-c2cccs2)n1Cc1ccccc1 do in these assays?
SUMO1-SIM PPI: -12.6; SKN-1 block: -10.3; CSN deneddyl inh: -1.2; Rpn11 inh: -1.0; DNMT1 block: 2.4; MT1-MMP act inh: -1.1

Results for O=C(CCN1C(=O)NC2(CCCC2)C1=O)Nc1ccc(-c2nc3ccccc3s2)cc1 ?
SUMO1-SIM PPI: 1.9; SKN-1 block: 1.7; CSN deneddyl inh: 9.5; Rpn11 inh: 53.4*; DNMT1 block: -14.2; MT1-MMP act inh: -4.2; Rpn11 confirm: 61.3*; MMP-2 inh: 33.7; Thrombin inh: 47.6*

What do the screens show for `Cc1ccc(S(=O)(=O)N2CC(O)CC2C(=O)O)cc1` (stereo not drawn)?
SUMO1-SIM PPI: 3.9; SKN-1 block: -4.0; CSN deneddyl inh: 9.6; Rpn11 inh: -9.3; DNMT1 block: -1.6; MT1-MMP act inh: 3.2

What do the screens show for `CN(C)S(=O)(=O)c1ccc(C(=O)NCc2nc3ccccc3s2)cc1`?
SUMO1-SIM PPI: -0.5; SKN-1 block: 7.8; CSN deneddyl inh: -5.7; Rpn11 inh: 34.0*; DNMT1 block: -0.5; MT1-MMP act inh: 1.4; Rpn11 confirm: 4.7; MMP-2 inh: -13.3; Thrombin inh: -12.7

How did C#CCOCCOCCOCCNc1nc(N2CCN(C(=O)[C@H](CCCCN)n3cc([C@@H](N)CC(C)C)nn3)CC2)nc(N2CCN(C(=O)[C@H](Cc3cc4ccccc4[nH]3)n3cc([C@@H](N)Cc4ccc(O)cc4)nn3)CC2)n1 do in these assays?
SUMO1-SIM PPI: -105.4; SKN-1 block: 7.0; CSN deneddyl inh: 26.0; Rpn11 inh: 34.3; DNMT1 block: -99.2; MT1-MMP act inh: -1.5

What do the screens show for `CSc1ccc(CN2CCC(C)(Oc3ccc(-n4ccnc4)cc3)C2)cc1` (stereo not drawn)?
SUMO1-SIM PPI: -6.9; SKN-1 block: -13.1; CSN deneddyl inh: 0.7; Rpn11 inh: -7.5; DNMT1 block: -5.3; MT1-MMP act inh: -2.6

How did c1cc(C2CCCCC2)ccc1Oc1nc(N2CCOCC2)nc(N2CCOCC2)n1 do in these assays?
SUMO1-SIM PPI: 3.8; SKN-1 block: 12.4; CSN deneddyl inh: 0.7; Rpn11 inh: 130.9*; DNMT1 block: -4.5; MT1-MMP act inh: -7.1; Rpn11 confirm: 6.7; MMP-2 inh: 19.2; Thrombin inh: -12.6

Source: PubChem (Sanford-Burnham Center for Chemical Genomics)
